Reference: ChEMBL document CHEMBL3751676, “Combating P-glycoprotein-mediated multidrug resistance with 10-O-phenyl dihydroartemisinin ethers in MCF-7 cells” (Eur J Med Chem, 2016)
Calls of active or inactive are those of the source. No cut-off for these calls is given here.

Experiments:
[1] = Permeability across apical to basolateral side in MDCK cells after 90 mins by LC-MS/MS analysis; type: ADME, cell-based, Canis lupus familiaris; conditions: dog
Summary of the method: (§1)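 Wild-type MDCK cells on Transwell filters. Transport was run in HBSS pH 7.4 at 37 °C in A-B and B-A directions, and plates were separated after 90 min incubation. Efflux ratio is Papp(B-A)/Papp(A-B). Papp is reported as "<" when receiver concentrations were below the quantitation limit.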

[2] = Cell cycle arrest in human MCF7/ADR cells assessed as accumulation at sub-G1 phase at 0.25 uM after 48 hrs by propidium iodide staining based flow cytometry (reference value: […]); type: functional; conditions: NCI/ADR-RES
[3] = Cell cycle arrest in human MCF7/ADR cells assessed as accumulation at G1 phase at 0.05 uM after 48 hrs by propidium iodide staining based flow cytometry (reference value: 56.9 %); type: functional; conditions: NCI/ADR-RES
Summary of the method: (§2)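 Cells treated for 24 h or 48 h, then trypsinized, fixed in ice-cold 70% ethanol and stained with propidium iodide for flow cytometry. Percentages of cells in G1 and sub-G1 are compared with untreated cells.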

[4] = Antiproliferative activity against human MCF7/ADR cells after 96 hrs by MTT assay; type: functional; conditions: NCI/ADR-RES
Summary of the method: (§3)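 MTT: cells seeded at 1.5-4.0 × 10^4 cells/mL and incubated overnight at 37 C, then exposed to 5-9 concentrations (DMSO stocks diluted in growth medium; final DMSO ≤0.5%) for 96 h. MTT added at 0.5 mg/mL for a further 4 h at 37 C and the formazan dissolved. Inhibition calculated relative to control; GI50 estimated by curve fitting; 3-5 repeats, mean ± SD.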

MCF7 [5] = assay: Cell cycle arrest in human MCF7 cells assessed as accumulation at G1 phase at 0.25 uM after 24 hrs by propidium iodide staining based flow cytometry (reference value: 62.5 %); type: functional; summary of the method: as §2
MCF7 [6] = assay: Downregulation of cyclin B1 expression in human MCF7 cells at 0.5 uM after 24 and 48 hrs by western blot analysis; type: functional, cell-based
Summary of the method: (§4)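 Lysates from treated cells were immunoblotted. Membranes were blocked in 5% nonfat milk, incubated overnight at 4 C with antibodies to PARP, p27, cyclin D1 or cyclin B1, and detected by enhanced chemiluminescence.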

[7] = Downregulation of cyclin D1 expression in human MCF7/ADR cells at 0.1 uM after 48 hrs by western blot analysis; type: functional, cell-based; conditions: NCI/ADR-RES; summary of the method: as §4
NCI/ADR-RES [8] = assay: Effect on cleaved PARP level in human MCF7/ADR cells at 0.1 uM after 24 and 48 hrs by western blot analysis; type: functional, cell-based; summary of the method: as §4
MCF7 [9] = assay: Cell cycle arrest in human MCF7 cells assessed as accumulation at G1 phase after 24 and 48 hrs by propidium iodide staining based flow cytometry; type: functional; summary of the method: as §2
NCI/ADR-RES [10] = assay: Selectivity index, ratio of GI50 for human MCF7 cells to GI50 for human MCF7/ADR cells; type: functional
MCF7 [11] = assay: Upregulation of p27 expression in human MCF7 Cells at 0.5 uM after 24 and 48 hrs by western blot analysis; type: functional, cell-based; summary of the method: as §4
[12] = Downregulation of cyclin B1 expression in human MCF7/ADR cells at 0.1 uM after 48 hrs by western blot analysis; type: functional, cell-based; conditions: NCI/ADR-RES; summary of the method: as §4
MDR1 (ABCB1) [13] = target: T1, MDR1 (ABCB1) (Homo sapiens, UniProt P08183); assay: Activity at MDR1 (unknown origin) expressed in MDCK cells assessed as permeability across basolateral to apical after 90 mins by LC-MS/MS analysis; type: ADME, cell-based
MCF7 [14] = assay: Antiproliferative activity against human MCF7 cells after 96 hrs by MTT assay; type: functional; conditions: MCF7, 96 h; summary of the method: as §3
[15] = Permeability across basolateral to apical side in MDCK cells after 90 mins by LC-MS/MS analysis; type: ADME, cell-based, Canis lupus familiaris; conditions: dog; summary of the method: as §1
MCF7 [16] = assay: Cell cycle arrest in human MCF7 cells assessed as accumulation at G1 phase at 0.5 uM after 24 hrs by propidium iodide staining based flow cytometry (reference value: 62.5 %); type: functional; summary of the method: as §2
MCF7 [17] = assay: Downregulation of cyclin D1 expression in human MCF7 cells at 0.5 uM after 24 and 48 hrs by western blot analysis; type: functional, cell-based; summary of the method: as §4
MCF7 [18] = assay: Cell cycle arrest in human MCF7 cells assessed as accumulation at G1 phase at 0.5 uM after 48 hrs by propidium iodide staining based flow cytometry (reference value: 62.8 %); type: functional; summary of the method: as §2
[19] = Cell cycle arrest in human MCF7/ADR cells assessed as accumulation at sub-G1 phase at 0.05 uM after 48 hrs by propidium iodide staining based flow cytometry (reference value: […]); type: functional; conditions: NCI/ADR-RES
[20] = Cell cycle arrest in human MCF7/ADR cells assessed as accumulation at G1 phase at 0.25 uM after 24 hrs by propidium iodide staining based flow cytometry (reference value: 54.6 %); type: functional; conditions: NCI/ADR-RES; summary of the method: as §2
[21] = Cell cycle arrest in human MCF7/ADR cells assessed as accumulation at G1 phase at 0.25 uM after 48 hrs by propidium iodide staining based flow cytometry (reference value: 56.9 %); type: functional; conditions: NCI/ADR-RES; summary of the method: as §2
MCF7 [22] = assay: Effect on cleaved PARP level in human MCF7 cells at 0.5 uM after 24 and 48 hrs by western blot analysis; type: functional, cell-based; summary of the method: as §4
MCF7 [23] = assay: Cell cycle arrest in human MCF7 cells assessed as accumulation at G1 phase at 0.25 uM after 48 hrs by propidium iodide staining based flow cytometry (reference value: 62.8%); type: functional; summary of the method: as §2
MDR1 (ABCB1) [24] = target: T1, MDR1 (ABCB1); assay: Activity at MDR1 (unknown origin) expressed in MDCK cells assessed as permeability across apical to basolateral after 90 mins by LC-MS/MS analysis; type: ADME, cell-based
[25] = Cell cycle arrest in human MCF7/ADR cells assessed as accumulation at G1 phase at 0.05 uM after 24 hrs by propidium iodide staining based flow cytometry (reference value: 54.6 %); type: functional; conditions: NCI/ADR-RES; summary of the method: as §2
NCI/ADR-RES [26] = assay: Effect on p27 expression in human MCF7/ADR cells at 0.1 uM after 48 hrs by western blot analysis; type: functional, cell-based; summary of the method: as §4

T1 sequence (P08183 whole entry): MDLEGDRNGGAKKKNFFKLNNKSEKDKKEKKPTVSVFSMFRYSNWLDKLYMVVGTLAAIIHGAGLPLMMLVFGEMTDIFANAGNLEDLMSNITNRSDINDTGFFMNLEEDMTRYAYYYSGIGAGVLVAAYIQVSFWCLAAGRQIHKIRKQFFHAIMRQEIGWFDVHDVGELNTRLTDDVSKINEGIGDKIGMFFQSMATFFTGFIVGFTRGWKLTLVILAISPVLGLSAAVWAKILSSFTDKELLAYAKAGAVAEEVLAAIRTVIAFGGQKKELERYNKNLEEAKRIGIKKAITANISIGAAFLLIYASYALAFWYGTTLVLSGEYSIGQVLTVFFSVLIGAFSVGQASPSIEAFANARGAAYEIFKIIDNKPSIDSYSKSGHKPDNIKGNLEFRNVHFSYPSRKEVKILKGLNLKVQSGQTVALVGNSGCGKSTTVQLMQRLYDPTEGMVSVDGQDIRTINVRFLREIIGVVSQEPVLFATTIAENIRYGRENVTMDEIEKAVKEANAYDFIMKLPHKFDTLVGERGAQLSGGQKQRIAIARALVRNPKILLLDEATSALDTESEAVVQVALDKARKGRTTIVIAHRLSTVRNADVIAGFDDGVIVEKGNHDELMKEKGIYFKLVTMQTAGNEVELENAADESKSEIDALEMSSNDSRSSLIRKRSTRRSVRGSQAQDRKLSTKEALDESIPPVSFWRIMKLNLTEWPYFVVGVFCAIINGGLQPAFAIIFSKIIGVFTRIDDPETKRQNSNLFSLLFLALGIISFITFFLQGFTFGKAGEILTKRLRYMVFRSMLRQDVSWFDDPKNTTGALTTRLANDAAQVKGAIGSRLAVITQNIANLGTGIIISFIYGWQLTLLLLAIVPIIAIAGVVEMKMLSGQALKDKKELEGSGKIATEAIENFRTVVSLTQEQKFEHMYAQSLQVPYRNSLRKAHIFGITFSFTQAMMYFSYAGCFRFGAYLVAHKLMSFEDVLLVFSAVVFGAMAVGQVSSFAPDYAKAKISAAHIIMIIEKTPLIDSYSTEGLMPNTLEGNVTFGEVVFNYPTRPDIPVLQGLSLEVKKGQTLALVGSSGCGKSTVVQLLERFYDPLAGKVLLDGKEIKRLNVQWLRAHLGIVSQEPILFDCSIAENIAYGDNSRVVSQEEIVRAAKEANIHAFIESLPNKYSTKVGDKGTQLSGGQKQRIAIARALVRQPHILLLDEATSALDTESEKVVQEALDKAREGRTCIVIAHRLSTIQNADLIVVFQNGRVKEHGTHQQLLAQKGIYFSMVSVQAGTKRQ

## C[C@H]1[C@@H](Oc2ccc(/C=C/C(=O)N3CCN(c4cccc(C(F)(F)F)c4)CC3)cc2)O[C@@H]2O[C@@]3(C)CC[C@H]4[C@H](C)CC[C@@H]1[C@@]24OO3
[1]
  Papp A→B at 1.5 h: < 18.2 nm/s
[2]
  Activity: 8.7%
[3]
  Activity: 65.2%
[4]
  GI50: 0.021 µM
MCF7 [5]
  Activity: 70%
MCF7 [6]
  inhibition: Active
[7]
  inhibition: Active
NCI/ADR-RES [8]
  Activity: inactive
MCF7 [9]
  Activity: Dose-dependent effect
NCI/ADR-RES [10]
  RatioGI50: 15.24
MCF7 [11]
  Activity: Active
[12]
  inhibition: Active
MDR1 (ABCB1) [13]
  Papp B→A at 1.5 h: < 10 nm/s
MCF7 [14]
  GI50: 0.32 µM
[15]
  Papp B→A at 1.5 h: < 9.3 nm/s
MCF7 [16]
  Activity: 73.8%
MCF7 [17]
  inhibition: Active
MCF7 [18]
  Activity: 83.4%
[19]
  Activity: 2.4%
[20]
  Activity: 70.2%
[21]
  Activity: 62.6%
MCF7 [22]
  Activity: inactive
MCF7 [23]
  Activity: 82.3%
MDR1 (ABCB1) [24]
  Papp A→B at 1.5 h: < 18.3 nm/s
[25]
  Activity: 71.5%
NCI/ADR-RES [26]
  Activity: inactive
